Laboratory results: ChEMBL document CHEMBL2169786, “5-Arylidenethioxothiazolidinones as inhibitors of tyrosyl-DNA phosphodiesterase I” (J Med Chem, 2012)
The source made the active and inactive calls. The calls are words filed in the database; no cut-off is given here.

Assays:
[1] = biological target: T1, Tyrosyl-DNA phosphodiesterase 1 (Homo sapiens, UniProt Q9NUW8); assay: Inhibition of human recombinant Tdp1 assessed as conversion of 14-mer 5'-32P-labeled 3'-phosphotyrosyl DNA substrate N14Y to 14-mer 5'-32P-labeled 3'-phosphate DNA product N14P after 15 mins by PAGE analysis
[2] = biological target: T1, Tyrosyl-DNA phosphodiesterase 1; assay: Inhibition of human recombinant Tdp1 expressed in Tdp1 knockout chicken DT40 cells using 5'-32P-labeled 5'-GATCTAAAAGACTT-pY-3' as substrate after 15 mins by PAGE analysis
[3] = biological target: T1, Tyrosyl-DNA phosphodiesterase 1; assay: Binding affinity to human recombinant Tdp1 in amine coupled to CM5 sensor chip by surface plasmon resonance analysis
Procedure, shortened: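 SPR: Tdp1 amine-coupled to CM5 chip (~6000 RU), active site protected during coupling by prebinding 2 μM 3′-phosphate 14-mer oligo to 1 μM Tdp1 in 10 mM sodium acetate pH 4.5, 20 min. Compound series 0.39–50 μM in Tris/KCl/EDTA/DTT/BSA running buffer with 5% DMSO, pH 7.5, injected at 30 μL/min, 25 °C. Buffer-cycle referencing; DMSO calibration.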

[4] = system: N14Y tyrosyl-oligonucleotide (DNA, no organism); assay: Binding affinity to biotin- GATCTAAAAGACTT-Tyr immobilized CM5 sensor chip by surface plasmon resonance analysis
[5] = biological target: T2, Tyrosyl-DNA phosphodiesterase 2 (Homo sapiens, UniProt O95551); assay: Inhibition of recombinant Tdp2
T2 sequence (O95551 whole entry): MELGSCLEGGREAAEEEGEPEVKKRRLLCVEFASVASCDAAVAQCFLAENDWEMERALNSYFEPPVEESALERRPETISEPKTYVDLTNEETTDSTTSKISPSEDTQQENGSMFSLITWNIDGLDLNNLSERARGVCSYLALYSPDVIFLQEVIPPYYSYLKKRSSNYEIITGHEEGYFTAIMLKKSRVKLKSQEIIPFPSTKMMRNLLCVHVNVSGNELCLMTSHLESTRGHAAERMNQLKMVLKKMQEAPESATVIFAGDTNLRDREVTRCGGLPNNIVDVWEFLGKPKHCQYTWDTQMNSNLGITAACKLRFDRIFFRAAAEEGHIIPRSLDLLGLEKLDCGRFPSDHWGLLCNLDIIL

Homo sapiens = species: Homo sapiens; assay: Selectivity ratio of IC50 for recombinant Tdp2 to IC50 for human recombinant Tdp1
[6] = biological target: T1, Tyrosyl-DNA phosphodiesterase 1; assay: Inhibition of human recombinant Tdp1 assessed as conversion of 14-mer 5'-32P-labeled 3'-phosphotyrosyl DNA substrate N14Y to 14-mer 5'-32P-labeled 3'-phosphate DNA product N14P after 15 mins by PAGE analysis in presence of bovine serum albumin
[7] = biological target: T1, Tyrosyl-DNA phosphodiesterase 1; assay: Ratio of IC50 for human recombinant Tdp1 in presence of bovine serum albumin to IC50 for human recombinant Tdp1 in absence of bovine serum albumin

T1 sequence (Q9NUW8 whole entry): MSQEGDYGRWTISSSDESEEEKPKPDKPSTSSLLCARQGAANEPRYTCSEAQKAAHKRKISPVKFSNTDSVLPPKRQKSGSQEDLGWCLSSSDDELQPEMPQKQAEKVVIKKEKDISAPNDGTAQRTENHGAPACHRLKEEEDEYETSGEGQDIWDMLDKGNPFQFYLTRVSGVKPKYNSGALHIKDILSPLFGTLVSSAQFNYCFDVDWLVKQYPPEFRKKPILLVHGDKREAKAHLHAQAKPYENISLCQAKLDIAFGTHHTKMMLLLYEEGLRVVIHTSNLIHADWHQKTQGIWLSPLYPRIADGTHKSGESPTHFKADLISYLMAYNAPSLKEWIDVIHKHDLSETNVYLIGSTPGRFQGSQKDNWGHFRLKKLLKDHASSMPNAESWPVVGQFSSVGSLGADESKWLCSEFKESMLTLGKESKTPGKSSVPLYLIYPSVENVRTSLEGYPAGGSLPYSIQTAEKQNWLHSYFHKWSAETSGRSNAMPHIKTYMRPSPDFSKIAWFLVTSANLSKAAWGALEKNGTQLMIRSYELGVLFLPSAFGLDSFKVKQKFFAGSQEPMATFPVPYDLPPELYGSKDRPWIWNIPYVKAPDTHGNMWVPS

## O=C1/C(=C/c2ccc(O)c(O)c2)NC(=S)N1c1ccccc1
[1]
  IC50: 74 µM

## O=C1NC(=O)/C(=C/c2ccc3[nH]ccc3c2)S1
[1]
  IC50: > 111 µM

## N#C/C(=C\c1ccc(O)c(O)c1)C(=O)NCc1ccccc1
[1]
  IC50: > 333 µM

## N#C/C(=C\c1ccc(C(=O)O)cc1)C(N)=S
[1]
  IC50: 12 µM

## O=C1NC(=S)/C(=C/c2ccccc2O)S1
[1]
  IC50: 34 µM

## O=C1NC(=O)/C(=C/c2ccc(C(=O)O)cc2)S1
[1]
  IC50: > 111 µM

## O=C1NC(=S)/C(=C/c2ccc([N+](=O)[O-])cc2)S1
[1]
  IC50: 19 µM

## COc1cc(/C=C2\SC(=O)NC2=S)cc(OC)c1O
[1]
  IC50: 48 µM

## N#CC(C#N)=Cc1cc(O)c(O)c(O)c1 [TYRPHOSTIN 25]
[1]
  IC50: > 333 µM

## O=C1NC(=S)/C(=C/c2ccccc2C(=O)O)S1 [listing 1 of 2 here]
[2]
  IC50: 138 µM
[1]
  IC50: 15 µM

## O=C1NC(=S)/C(=C/c2ccncc2)S1
[1]
  IC50: 75 µM

## O=C1NC(=S)/C(=C/c2cccc(O)c2O)S1
[2]
  IC50: 220 µM
[1]
  IC50: 5.8 µM

## N#Cc1ccc(/C=C2\SC(=O)NC2=S)cc1
[1]
  IC50: 28 µM

## O=C1NC(=S)/C(=C/c2ccc(-c3ccccc3)s2)S1
[1]
  IC50: 46 µM

## O=C1NC(=S)/C(=C/c2cc(O)ccc2O)S1
[2]
  IC50: 76 µM
[1]
  IC50: 7.1 µM

## O=C1NC(=S)/C(=C/c2ccc(C(=O)O)cc2)S1 [listing 1 of 2 here]
[2]
  IC50: 11 µM
[1]
  IC50: 16 µM

## O=C1NC(=S)/C(=C/c2ccccc2-c2nnn[nH]2)S1
[1]
  IC50: 111 µM

## COC(=O)c1cccc(/C=C2\SC(=O)NC2=S)c1
[1]
  IC50: 51 µM

## O=C1NC(=S)N(Cc2ccccc2)/C1=C\c1ccc(C(=O)O)cc1
[1]
  IC50: > 333 µM

## O=C(O)c1ccc(/C=C2\NC(=S)N(c3ccccc3)C2=O)cc1
[1]
  IC50: > 333 µM

## O=C1NC(=S)/C(=C/c2ccc(-c3nnn[nH]3)cc2)S1
[1]
  IC50: 32 µM

## O=C1NC(=S)/C(=C/c2ccc(O)cc2O)S1
[2]
  IC50: 76 µM
[1]
  IC50: 4.1 µM

## O=C1NC(=S)/C(=C/c2ccc(O)c(O)c2)S1
[2]
  IC50: 41 µM
[1]
  IC50: 2.6 µM

## N#C/C(=C\c1ccc(O)c(O)c1)C(=S)NCc1ccccc1
[1]
  IC50: 18 µM

## O=C1/C(=C/c2ccc(F)cc2)NC(=S)N1c1ccccc1
[1]
  IC50: > 333 µM

## O=C1NC(=S)/C(=C/c2ccc(O)c(O)c2O)S1
[3]
  Activity: Dose-dependent effect
[4]
  Activity: inactive
[5]
  IC50: 17 µM
Homo sapiens
  Ratio IC50: 20
[2]
  IC50: 35 µM
[6]
  IC50: 2.8 µM
[7]
  Ratio IC50: 3
[1]
  IC50: 0.87 µM

## O=C1NC(=S)/C(=C/c2csc3ccccc23)S1
[1]
  IC50: 34 µM

## N#C/C(=C\c1ccc(O)c(O)c1)C(=O)O
[1]
  IC50: > 333 µM

## O=C1NC(=S)/C(=C/c2ccc(P(=O)(O)O)cc2)S1
[2]
  IC50: 69 µM
[1]
  IC50: 2.2 µM

## O=C1NC(=S)/C(=C/c2ccccc2C(=O)O)S1 [listing 2 of 2 here]
[2]
  IC50: 280 µM
[1]
  IC50: 8.5 µM

## N#C/C(=C\c1ccc2[nH]ccc2c1)C(N)=S
[1]
  IC50: > 333 µM

## O=C1NC(=O)/C(=C/c2ccc(F)cc2)S1
[1]
  IC50: > 333 µM

## O=C1NC(=S)/C(=C/c2ccc(Br)cc2)S1
[1]
  IC50: 30 µM

## N#C/C(=C\c1ccc2ccccc2c1)C(N)=S
[1]
  IC50: > 333 µM

## N#C/C(=C\c1ccc(F)cc1)C(N)=S
[1]
  IC50: > 333 µM

## O=C1NC(=S)/C(=C/c2ccc(C(=O)O)cc2)S1 [listing 2 of 2 here]
[2]
  IC50: 6.9 µM
[1]
  IC50: 7.8 µM

## O=C1NC(=S)/C(=C/c2ccc(O)cc2)S1
[1]
  IC50: 39 µM

## Cn1cc(/C=C2\SC(=O)NC2=S)c2ccccc21
[1]
  IC50: 40 µM

## N#C/C(=C\c1ccc(O)c(O)c1)C(N)=O
[1]
  IC50: > 333 µM

## O=C1NC(=S)/C(=C/c2cccnc2)S1
[1]
  IC50: 44 µM

## N#C/C(=C\c1ccc(Br)cc1)C(N)=S
[1]
  IC50: > 333 µM

## COc1cc(/C=C2\SC(=O)NC2=S)ccc1O
[1]
  IC50: 11 µM

## CCOP(=O)(OCC)c1ccc(/C=C2\SC(=O)NC2=S)cc1
[1]
  IC50: 29 µM

## O=C1NC(=S)/C(=C/c2ccc3[nH]ccc3c2)S1
[1]
  IC50: 12 µM

## O=C1NC(=S)/C(=C/c2ccccc2S(=O)(=O)O)S1
[1]
  IC50: 20 µM

## O=C1NC(=S)/C(=C/c2ccc(F)cc2)S1
[1]
  IC50: 27 µM

## N#C/C(=C\c1ccc([N+](=O)[O-])cc1)C(N)=S
[1]
  IC50: > 333 µM

## O=C1NC(=S)/C(=C/c2cccc(C(=O)O)c2)S1
[1]
  IC50: 15 µM

## CC(=O)Nc1ccc(/C=C(\C#N)C(N)=S)cc1
[1]
  IC50: > 333 µM

## O=C1NC(=S)N(Cc2ccccc2)/C1=C\c1ccc(O)c(O)c1
[1]
  IC50: 13 µM

## O=C1NC(=S)/C(=C/c2cccc(O)c2)S1
[1]
  IC50: 26 µM

## COC(=O)c1ccc(/C=C2\SC(=O)NC2=S)cc1
[2]
  IC50: 38 µM
[1]
  IC50: 6.7 µM
